In data set [1] the test system is Brain. In words: AUC in rat brain at 0.03 mg/kg, po by LC/MS/MS analysis. The format is ADME, organism-based. On the set-up: dose 0.03 mg/kg, route oral. As to conditions: in vivo. The essentials: (§1)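 Rats given single oral doses of 0.03, 0.3 or 3 mg/kg as a suspension in 0.5% methylcellulose. Brain drug levels were measured by LC/MS/MS over time, and AUC is reported in ng h/g. Each value is the mean of n = 3.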

Data set [2] concerns the target T1, Fatty-acid amide hydrolase 1 (Rattus norvegicus, UniProt P97612).
T1 sequence (P97612 whole entry): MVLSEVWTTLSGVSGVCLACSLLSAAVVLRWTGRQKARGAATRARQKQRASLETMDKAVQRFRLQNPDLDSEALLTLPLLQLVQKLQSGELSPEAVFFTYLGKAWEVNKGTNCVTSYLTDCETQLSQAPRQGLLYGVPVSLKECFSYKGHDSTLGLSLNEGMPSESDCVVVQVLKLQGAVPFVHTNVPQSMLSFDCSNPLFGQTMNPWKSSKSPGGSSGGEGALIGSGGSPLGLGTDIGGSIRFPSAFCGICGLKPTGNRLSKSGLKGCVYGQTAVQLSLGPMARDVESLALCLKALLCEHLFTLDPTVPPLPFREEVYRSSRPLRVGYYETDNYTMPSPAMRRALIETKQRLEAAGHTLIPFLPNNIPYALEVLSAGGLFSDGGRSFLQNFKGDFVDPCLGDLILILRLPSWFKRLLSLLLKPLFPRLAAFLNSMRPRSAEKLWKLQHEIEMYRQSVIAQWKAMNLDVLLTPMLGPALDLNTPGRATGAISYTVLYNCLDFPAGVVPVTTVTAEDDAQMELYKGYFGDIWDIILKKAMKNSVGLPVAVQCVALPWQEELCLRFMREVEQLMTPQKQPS
In words: Apparent inhibition of rat FAAH using AMCAA as substrate after 30 mins by fluorescence assay. The method, boiled down:
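Rat FAAH enzyme fraction (125–250 ng final) was reacted with AMCAA substrate across a range of compound concentrations at 37 °C. Buffer: 125 mM Tris-HCl pH 9.0, 1 mM EDTA, 0.4 mM HEPES, 0.2% glycerol, 0.02% Triton X-100, 0.3% fatty acid free BSA. Fluorescence read at ex 355/em 460 nm, scaled to solvent (100%) and zero-time (0%). IC50 determined at a 30 min reaction.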

In another data set the test system is Mus musculus. In words: Analgesic activity in ICR mouse assessed as inhibition of acetic acid-induced writhing at 10 mg/kg, po pretreated for 60 mins followed by acetic acid-challenge measured for 20 mins relative to control. The format is functional. The method, boiled down: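 Mice received compound po at 10 mg/kg as a suspension in 0.5% methylcellulose (10 mL/kg). After 60 min, 0.6% (v/v) acetic acid (10 mL/kg) was given ip. Each mouse was then placed alone in an observation chamber. Treated mice were compared with vehicle-treated mice by Student's t-test.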
(In writhing tests, fewer writhes than in controls are read as antinociception.)

The nature of data set [3]: Ratio of drug level in brain to plasma in rat at 3 mg/kg, po. The format is ADME, organism-based. Also on record: dose 3 mg/kg, route oral. Conditions: read-out: BPR. The essentials:
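Rats were dosed orally at 0.03, 0.3 or 3 mg/kg as a suspension in 0.5% methylcellulose. Compound levels in plasma and brain were quantified by LC/MS/MS. Cmax, Tmax and AUC are means of n = 3.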

Data set [4] deals with Brain. In words: AUC in rat brain at 0.3 mg/kg, po by LC/MS/MS analysis. It counts as ADME, organism-based. Also on record: dose 0.3 mg/kg, route oral. Conditions: in vivo. The method, boiled down:
as §1

The subject of data set [5] is Rattus norvegicus. In words: Analgesic activity in po dosed Sprague-Dawley rat sciatic nerve injury-induced neuropathic pain model assessed as attenuation of tactile allodynia administered for 7 days measured 2 hrs after treatment. Conditions: in the assay text read “administered 7 days after nerve injury” for “administered for 7 days”. The format is functional, organism-based. The method, boiled down:
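Seven-week-old male Sprague Dawley rats under pentobarbital had the right common peroneal nerve tightly ligated with 4-0 silk and transected distally; in sham rats the nerve was exposed only. Seven days later, rats got an oral dose of 1, 3 or 10 mg/kg or 0.5% methylcellulose vehicle. Ipsilateral tactile allodynia was scored blinded with von Frey filaments 2 h post-dose. Mean and SE, 8 rats.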

Data set [6] deals with Rattus norvegicus. In words: Analgesic activity in po dosed Sprague-Dawley rat complete Freund's adjuvant-induced inflammatory pain model assessed as attenuation of tactile allodynia administered for 5 days measured 4 hrs after treatment. The format is functional, organism-based. Conditions: in the assay text read “administered 5 days after CFA injection” for “administered for 5 days”. The essentials: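 Six-week-old male Sprague Dawley rats received 150 µL CFA into the plantar surface of the right hind paw; sham rats got liquid paraffin instead. Five days after injection, a single oral dose of 1, 3 or 10 mg/kg was given, with 0.5% methylcellulose as vehicle. Ipsilateral tactile allodynia was scored blinded with von Frey filaments 4 h post-dose. Mean and SE, 8–10 rats.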

For data set [7], the system named is Brain. In words: AUC in rat brain at 3 mg/kg, po by LC/MS/MS analysis. It counts as ADME, organism-based. On the set-up: dose 3 mg/kg, route oral. As to conditions: in vivo. The method, boiled down: as §1
Data set [8] concerns the target T2, Fatty-acid amide hydrolase 1 (Homo sapiens, UniProt O00519).
T2 sequence (O00519 whole entry): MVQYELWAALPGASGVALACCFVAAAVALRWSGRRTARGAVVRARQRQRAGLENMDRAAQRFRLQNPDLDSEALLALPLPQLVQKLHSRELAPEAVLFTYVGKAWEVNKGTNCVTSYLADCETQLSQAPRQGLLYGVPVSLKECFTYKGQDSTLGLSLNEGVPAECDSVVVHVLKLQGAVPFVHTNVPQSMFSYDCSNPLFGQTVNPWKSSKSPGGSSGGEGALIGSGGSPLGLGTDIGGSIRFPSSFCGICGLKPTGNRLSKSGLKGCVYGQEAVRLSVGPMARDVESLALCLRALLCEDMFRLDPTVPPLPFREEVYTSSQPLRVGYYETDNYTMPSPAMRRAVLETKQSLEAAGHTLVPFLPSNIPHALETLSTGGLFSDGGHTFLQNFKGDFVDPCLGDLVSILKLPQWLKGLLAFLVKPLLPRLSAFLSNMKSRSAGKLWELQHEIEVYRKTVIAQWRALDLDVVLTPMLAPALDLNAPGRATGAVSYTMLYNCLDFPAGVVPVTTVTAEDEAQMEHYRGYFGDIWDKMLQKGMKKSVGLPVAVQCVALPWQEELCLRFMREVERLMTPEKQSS
In words: Apparent inhibition of human FAAH expressed in CHOK1 cells using AMCAA as substrate after 30 mins by fluorescence assay. The format is cell-based, CHO-K1. The method, boiled down: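 Enzyme source: CHO-K1 cells stably expressing human FAAH cloned from a human brain library, grown in Ham's F-12 with 10% FBS and 800 µg/mL G418, then homogenized in 10 mM Tris, 1 mM EDTA, 10 mM MgCl2. Fraction (125–250 ng final) was incubated with AMCAA at 37 °C in Tris-HCl pH 9.0 buffer with BSA. Fluorescence read at ex 355/em 460 nm; solvent = 100%, zero-time count = 0%. IC50 from a 30 min reaction.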

Data set [9] concerns the target T3, Fatty-acid amide hydrolase 1 (Homo sapiens) (UniProt O00519).
T3 sequence (whole entry): T2 sequence (O00519 whole entry)
In words: Irreversible inhibition of FAAH (unknown origin) using AMCAA as substrate at 10 nM by fluorescence assay. Conditions: TDE = time-dependent effect.

Data set [10] in a line: Solubility of the compound in aqueous buffer at pH 6.8 by HPLC analysis. The format is physicochemical. The method, boiled down:
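Small volumes of compound DMSO solution were added to aqueous buffer at pH 6.8 and incubated. Precipitate was removed by filtration, and the filtrate concentration was measured by HPLC.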

Broadly, the IC50 is the concentration that gives 50% inhibition. For orientation: inhibition in vivo means the change of the read-out against control, counted positive when it falls. As a reminder, the solubility is the concentration that dissolves in the medium under given conditions. A lower solubility goes with a poorly soluble substance.

≈ marks a conversion by molar mass, not a printed value. A value given as a limit tells only on which side of the number the result lay.

Consider `O=C(Nc1cccnn1)N1CCN(c2nccc(-c3ccc(F)c(F)c3)n2)CC1`, for which the AUC was 0 ng·h/g with Brain [1], 898 ng·h/g in the data set with Brain [4] and 15955 ng·h/g with Brain [7]. Further, the IC50 in data set [2] was 0.28 nM; in data set [8], 0.72 nM. Further, the inhibition in vivo at 10 mg/kg in the data set on Mus musculus was 34.7%. The Kp in [3] amounted to 2. Further, the Activity entry in the data set with Rattus norvegicus [5] and in the data set with Rattus norvegicus [6] was “Dose-dependent effect” throughout. For the same compound, in data set [9], the inhibition result is “tde”. The same compound gave a solubility in data set [10] of 3.1 µg/mL (≈ 7.8 µM).
Regarding `O=C(Nc1cccnn1)N1CCN(c2cc(-c3ccc(F)cc3F)ccn2)CC1`, the IC50 in data set [2] stood at 4.3 nM; in data set [8], 2.2 nM.
`O=C(Nc1cccnn1)N1CCN(c2nccc(-c3ccc(F)cc3F)n2)CC1`: the IC50 worked out at 0.43 nM in data set [2] and 1.1 nM in data set [8]. In [10], this compound yielded a solubility of 0.85 µg/mL (≈ 2.14 µM).
For `O=C(Nc1cccnn1)N1CCN(c2ccnc(-c3ccc(F)cc3F)n2)CC1` the same measures were 34 nM, 23 nM and 52 µg/mL (≈ 131 µM).
As for `O=C(Nc1cccnn1)N1CCN(c2cc(-c3ccc(F)cc3F)ncn2)CC1`, the IC50 in data set [2] is 1.7 nM; in data set [8], 1.5 nM.
Regarding `O=C(Nc1cccnn1)N1CCN(c2nccc(-c3cc(F)cc(F)c3)n2)CC1`, the results for the IC50 in [2] and in [8] were 0.34 nM and 0.08 nM, respectively. The inhibition in vivo at 10 mg/kg in the data set on Mus musculus was found to be 0.9%. Moreover, in data set [10], the solubility worked out at 0.1 µg/mL (≈ 0.252 µM).
Consider `CCCCC/C=C\C/C=C\C/C=C\C/C=C\CCCC(=O)NCCO` [ANANDAMIDE], for which the AUC was 64.3 ng·h/g in the data set on Brain [1], 232.9 ng·h/g with Brain [4] and 311.6 ng·h/g with Brain [7].
Regarding `O=C(Nc1cccnn1)N1CCN(c2ccnc(-c3ccc(F)cc3F)c2)CC1`, the half-inhibitory concentration (IC50) is 12 nM in [2] and 28 nM in data set [8].
In the case of `O=C(Nc1cccnn1)N1CCN(c2cncc(-c3ccc(F)cc3F)c2)CC1`, the IC50 is 74 nM in [2] and 140 nM in data set [8].
On to `O=C(Nc1cccnn1)N1CCN(c2nccc(-c3cc(F)ccc3F)n2)CC1`, for which the IC50 turned out to be 0.17 nM in data set [2] and 0.025 nM in [8]. The inhibition in vivo at 10 mg/kg in the data set on Mus musculus came to 2.2%. The same compound yielded a solubility in data set [10] of under 0.06 µg/mL.
Regarding `O=C(Nc1cccnn1)N1CCN(c2nccc(-c3cccc(F)c3F)n2)CC1`, the half-maximal inhibitory concentration (IC50) in data set [2] stood at 1.2 nM; in data set [8], 0.072 nM. For the same compound, the inhibition in vivo at 10 mg/kg in the data set on Mus musculus was 18.9%. For the same compound, the solubility in [10] came out at 0.16 µg/mL (≈ 0.403 µM).
Consider `O=C(Nc1cccnn1)N1CCN(c2cccc(-c3ccc(F)cc3F)n2)CC1`, for which the half-inhibitory concentration (IC50) came to 13 nM in data set [2] and 36 nM in data set [8].

For the origin of these results see ChEMBL document CHEMBL3112484, “Design, synthesis, and biological evaluation of a series of piperazine ureas as fatty acid amide hydrolase inhibitors” (Bioorg Med Chem, 2014).
